Results: paper PMC9647759 (Pharmaceutical Chemistry Journal, 2022)

Legend:
female Wistar rats = experiment: Acute oral toxicity; format: in vivo; conditions: 100 mg/kg, observed 48 h for mortality
In short: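 Female Wistar rats were fasted overnight, then given the test compound orally as a single 100 mg/kg dose. Animals were watched for signs of morbidity […].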

Vero cells = experiment: In vitro cytotoxicity assay on Vero cells; format: cell-based, monkeys; conditions: 100 μM, 24 h, 3000 Vero cells/well
In short: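 Vero cells, about 3000 per well at 90% confluency, were exposed to the test compound at 100 μM for 24 h at 37°C in a CO2 incubator. The percentage of metabolically active cells was compared with untreated control to give cytotoxicity. Three independent runs were done.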

Row | Structure (SMILES) | toxicity in vivo (female Wistar rats) | toxicity in vitro (Vero cells)
1 | Cc1nc2ccccc2n1CC(=O)NN [MBNHYD, 2-(2-methyl-1H-benzimidazol-1-yl) acetohydrazide] | non-toxic | non-toxic
2 | Cc1nc2ccccc2n1CC(=O)NNc1ccccc1 [MBPHYD, 2-(2-methyl-1H-benzimidazol-1-yl)-N′-phenylacetohydrazide] | non-toxic | non-toxic
